pCIP destab = compounds decreasing mouse p/CIP protein stability | Q05BA5 | 290,000 compounds, 0.01% hits | decrease of EGFP signal, % at 10 µM | F442A p/CIP-EGFP cells, EGFP fluorescence, 16 h;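 active means EGFP signal decrease of at least 30% at 10 µM or well 3 SD below plate mean, unless failing retest; inactive means the rest, including hits failing retest or dose response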
Tb MetRS inh = blocks T. brucei methionyl-tRNA synthetase activity | 360,000 compounds, 0.4% hits | purified T. brucei MetRS, ATP depletion, Kinase-Glo luminescence | inhibition, % at 11.9 µM | AID 624268;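 active means inhibition above a per-plate cutoff of the control wells' mean inhibition plus 3 SD, cut at about 5.5% in these data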;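 further: 0% = DMSO wells median and 100% = median of wells with control inhibitor compound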
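Dosing: 11.9 µM compound single dose, 0.9% DMSO; Assay system: purified T. brucei MetRS enzyme; Measured by: Kinase-Glo luciferase luminescence reporting remaining unconsumed ATP; Schedule: 15 min plus 2 h at 25 °C.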
A3A deaminase = human APOBEC3A DNA deaminase inhibition; recombinant A3A, FAM/TAMRA ssDNA deamination fluorescence; 330,000 compounds, 0.41% hits; P31941; inhibition, % at 20 µM;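 active means at least 40% inhibition at 20 µM here, with at most 30% in a related deaminase screen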;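 further: plate controls were A3A with DMSO for no effect and wells lacking A3A enzyme for full effect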
Target sequence (P31941 whole entry, looked up): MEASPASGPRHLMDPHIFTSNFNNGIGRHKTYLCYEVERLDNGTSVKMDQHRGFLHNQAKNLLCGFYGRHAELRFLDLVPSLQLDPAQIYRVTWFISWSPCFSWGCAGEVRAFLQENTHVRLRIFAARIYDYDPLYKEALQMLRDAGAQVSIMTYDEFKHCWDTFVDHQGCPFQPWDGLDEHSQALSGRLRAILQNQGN
A3G deaminase = inhibitors of human APOBEC3G DNA deaminase | recombinant A3G, ssDNA deamination FAM/TAMRA fluorescence | 330,000 compounds, 0.28% hits | inhibition, % at 20 µM | AID 493012 | Q9HC16;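 active means inhibition of at least 40% at 20 µM, with no more than 30% in the related APOBEC3A deaminase screen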;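 further: plate controls were DMSO wells with A3G for no effect and wells lacking A3G enzyme for full effect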
PHOSPHO1 inh = blocks human PHOSPHO1 phosphatase activity; Q8TCT1; recombinant PHOSPHO1, absorbance phosphatase assay; inhibition, % at 13.3 µM; 290,000 compounds, 1.1% hits; in the data active means inhibition above about 60%
Target sequence (Q8TCT1 whole entry, looked up): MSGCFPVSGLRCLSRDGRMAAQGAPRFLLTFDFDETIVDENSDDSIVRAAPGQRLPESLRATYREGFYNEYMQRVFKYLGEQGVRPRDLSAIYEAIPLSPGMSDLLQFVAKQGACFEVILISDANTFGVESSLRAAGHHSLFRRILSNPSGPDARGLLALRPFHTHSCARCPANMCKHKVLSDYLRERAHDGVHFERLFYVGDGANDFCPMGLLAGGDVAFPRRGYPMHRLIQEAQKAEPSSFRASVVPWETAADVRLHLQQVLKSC
TbMetRS confirm = Trypanosoma brucei MetRS inhibition confirmed. T. brucei MetRS enzyme, luminescence (ATP depletion). 1,400 compounds, 93% hits. shares compounds with Tb MetRS inh. inhibition, % at 11.9 µM; in the data active means inhibition above about 7%
Jurkat cytotox = counter-screen for T. brucei MetRS inhibitors: Jurkat cell cytotoxicity | shares compounds with Tb MetRS inh | Jurkat cells viability, ATP luminescence | inhibition, % at 8.3 µM | 1,400 compounds, 12% hits | AID 624413; in the data active means inhibition above about 15%;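 further: 0% = vehicle and 100% = reference inhibitor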
Tb MetRS inh FP = orthogonal test for Trypanosoma brucei MetRS inhibitors; shares compounds with Tb MetRS inh; purified T. brucei MetRS, fluorescence polarization; inhibition, % at 11.9 µM; 1,400 compounds, 44% hits; AID 651607; in the data active means inhibition above about 17%;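 further: 0% = vehicle wells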
The depositor's hits bear a star. Sampled rows, rich in hits. Any-hit rate of the full collection: about 1.8%.

Results for O=C(COc1ccc([N+](=O)[O-])cc1)NCCc1nc2ccccc2[nH]1 ?
pCIP destab: 2.8; Tb MetRS inh: 6.9*; A3A deaminase: -0.7; A3G deaminase: -5.9; PHOSPHO1 inh: 31.8; TbMetRS confirm: 12.3*; Jurkat cytotox: 4.8; Tb MetRS inh FP: 10.8

Results for CCOC(=O)c1sc(N)c(C(=O)OC)c1C ?
pCIP destab: -7.0; Tb MetRS inh: 1.4; A3A deaminase: -3.4; A3G deaminase: -5.6; PHOSPHO1 inh: 26.2

How did CCNC(=O)NC(=O)COC(=O)CCCSc1nc2ccccc2[nH]1 do in these assays?
pCIP destab: 5.8; Tb MetRS inh: -1.3; A3A deaminase: -0.9; A3G deaminase: -5.4; PHOSPHO1 inh: 25.3

Results for O=C(NCc1nc2ccccc2[nH]1)C1=C[C@H](c2coc3ccccc3c2=O)C[C@H](OCCCCO)O1 ?
Tb MetRS inh: 16.6*; A3A deaminase: -1.3; A3G deaminase: 4.8; TbMetRS confirm: 52.7*; Jurkat cytotox: -3.3; Tb MetRS inh FP: 18.3*

What do the screens show for `COc1ccccc1-n1cnnc1SC(C)C(=O)NCC1CCCO1` (stereo not given)?
Tb MetRS inh: -0.6; A3A deaminase: 4.7; A3G deaminase: -3.6

How did O=C(CNC(=O)c1cccc(Br)c1)N/N=C/c1ccc[nH]1 do in these assays?
pCIP destab: 8.5; Tb MetRS inh: 20.1*; A3A deaminase: 1.3; A3G deaminase: -6.7; PHOSPHO1 inh: 36.7; TbMetRS confirm: 53.4*; Jurkat cytotox: 14.6; Tb MetRS inh FP: 24.4*

Results for CSc1ccc(/C=N/n2c(Cc3ccc(Br)cc3)n[nH]c2=S)cc1 ?
pCIP destab: -12.2; Tb MetRS inh: -0.9; A3A deaminase: -0.9; A3G deaminase: -6.9; PHOSPHO1 inh: -49.9

What do the screens show for `O=C(O)c1ccccc1C(=O)c1ccc2c(c1)N(Cc1ccc(Cl)c(Cl)c1)C(=O)CO2`?
pCIP destab: -0.5; Tb MetRS inh: 0.9; A3A deaminase: -1.8; A3G deaminase: -3.9; PHOSPHO1 inh: 29.2

What do the screens show for `CC1CC(C)(C)NC(=S)N1CCC(=O)N1c2ccccc2CC1C` (stereo not given)?
pCIP destab: 6.8; Tb MetRS inh: -0.8; A3A deaminase: 3.1; A3G deaminase: -4.7; PHOSPHO1 inh: 16.2

How did COc1cccc(CC(=O)Nc2nc3ccccc3[nH]2)c1 do in these assays?
pCIP destab: 11.9; Tb MetRS inh: 6.0*; A3A deaminase: -1.9; A3G deaminase: 1.3; PHOSPHO1 inh: 41.2; TbMetRS confirm: 13.7*; Jurkat cytotox: -0.5; Tb MetRS inh FP: 6.9

How did CN1Cc2c(N3CCOCC3)nc3sc(C(=O)c4ccccc4)c(N)c3c2CC1(C)C do in these assays?
pCIP destab: -8.3; Tb MetRS inh: 0.0; A3A deaminase: -3.1; A3G deaminase: -0.4; PHOSPHO1 inh: 27.7

How did CC(=O)Nc1nc(-c2cccc3ccccc23)cs1 do in these assays?
pCIP destab: 2.7; Tb MetRS inh: -0.4; A3A deaminase: -8.1; A3G deaminase: -5.7; PHOSPHO1 inh: 34.3

How did CCc1n[nH]c(=S)n1/N=C/c1ccc(-c2ccc(Br)cc2)o1 do in these assays?
Tb MetRS inh: -0.9; A3A deaminase: -7.2; A3G deaminase: -6.5

How did Cc1cccc(CCN=C(N)NS(=O)(=O)c2ccccc2)c1 do in these assays?
pCIP destab: -9.9; Tb MetRS inh: 6.2*; A3A deaminase: 0.0; A3G deaminase: -2.3; PHOSPHO1 inh: 43.7; TbMetRS confirm: 14.4*; Jurkat cytotox: 6.2; Tb MetRS inh FP: 5.0

What do the screens show for `COc1ccc(NC(=O)COc2cccc(-n3cnnn3)c2)cc1`?
pCIP destab: 9.3; Tb MetRS inh: 10.0*; A3A deaminase: -5.0; A3G deaminase: -11.6; PHOSPHO1 inh: 9.6; TbMetRS confirm: 19.9*; Jurkat cytotox: -0.7; Tb MetRS inh FP: 13.1

Results for O=C(Cn1cnc2ccccc21)Nc1cc(C(F)(F)F)ccc1N1CCOCC1 ?
pCIP destab: -2.9; Tb MetRS inh: 27.2*; A3A deaminase: 0.1; A3G deaminase: -2.1; PHOSPHO1 inh: -8.9; TbMetRS confirm: 43.5*; Jurkat cytotox: -1.9; Tb MetRS inh FP: 23.5*

What do the screens show for `Cc1cc(C)nc(NS(=O)(=O)c2ccc(NC(=O)Nc3ccccc3)cc2)n1`?
pCIP destab: -0.9; Tb MetRS inh: 13.3*; A3A deaminase: 1.4; A3G deaminase: -1.2; PHOSPHO1 inh: 27.8; TbMetRS confirm: 15.7*; Jurkat cytotox: 1.6; Tb MetRS inh FP: 4.9

How did O=C1CC(N(CCc2ccccc2)C(=S)Nc2ccccc2)C(=O)N1c1ccccc1 (stereo not given) do in these assays?
pCIP destab: -17.4; Tb MetRS inh: 30.9*; A3A deaminase: 1.8; A3G deaminase: -1.8; PHOSPHO1 inh: 0.0; TbMetRS confirm: 38.2*; Jurkat cytotox: 2.5; Tb MetRS inh FP: 22.9*

Results for O=C(NCc1nc2ccccc2[nH]1)C1=C[C@@H](C2CCCCC2)C[C@@H](OCCCCO)O1 ?
pCIP destab: 1.8; Tb MetRS inh: 48.3*; A3A deaminase: 1.4; A3G deaminase: 16.7; PHOSPHO1 inh: -0.6; TbMetRS confirm: 83.2*; Jurkat cytotox: -6.8; Tb MetRS inh FP: 62.0*

How did Fc1ccc2[nH]c3c(NCCN4CCOCC4)ncnc3c2c1 do in these assays?
pCIP destab: -9.5; Tb MetRS inh: 26.8*; A3A deaminase: -2.6; A3G deaminase: -4.3; PHOSPHO1 inh: 11.0; TbMetRS confirm: 46.7*; Jurkat cytotox: 13.9; Tb MetRS inh FP: 19.7*

How did CC(=O)c1cccc(NC(=O)C(C)OC(=O)CNC(=O)c2ccc(C)s2)c1 (stereo not given) do in these assays?
pCIP destab: 0.9; Tb MetRS inh: 14.5*; A3A deaminase: 3.3; A3G deaminase: -2.6; PHOSPHO1 inh: 7.3; TbMetRS confirm: 28.8*; Jurkat cytotox: 1.1; Tb MetRS inh FP: 10.6

What do the screens show for `COc1ccc(CN2C[C@@H](CO)O[C@@H](n3cnc4c(N5CCN(CCO)CC5)ncnc43)C2)cc1`?
Tb MetRS inh: -0.2

How did C/C(CC(=O)Nc1ccc(Cl)c(C(F)(F)F)c1)=N\NC(=O)c1ccccc1O do in these assays?
pCIP destab: 0.0; Tb MetRS inh: 16.0*; A3A deaminase: 1.7; A3G deaminase: -6.3; PHOSPHO1 inh: -12.5; TbMetRS confirm: 92.7*; Jurkat cytotox: 28.5*; Tb MetRS inh FP: 91.2*

How did OC(c1cc(Cl)cc(Cl)c1)c1ncc(-c2ccccc2F)[nH]1 (stereo not given) do in these assays?
Tb MetRS inh: 29.5*; TbMetRS confirm: 67.4*; Jurkat cytotox: 4.8; Tb MetRS inh FP: 43.4*
